Data on 15 compounds can be found in ChEMBL document CHEMBL1123028, “Synthesis and biological effects of novel thiocolchicines. 3. Evaluation of N-acyldeacetylthiocolchicines, N-(alkoxycarbonyl) deacetylthiocolchicines, and O-ethyldemethylthiocolchicines. New synthesis of thiodemecolcine and antileukemic effects of 2-demethyl- and 3-demethylthiocolchicine” (J Med Chem, 1985).

For data set [1], the species on record is Mus musculus. In words: Antitumor activity against P388 lymphocytic leukemia in mice. The format is functional. A digest of the protocol: (§1)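 P388 lymphocytic leukemia implanted ip in mice, run to NCI Developmental Therapeutics Program protocols. Treatment given on a QD1 × 9 schedule. T/C = median survival time of treated animals / median survival time of untreated controls × 100. Value reported at the dose level giving the highest T/C. Activity requires duplicate tests with T/C ≥ 120%; a reproducible T/C ≥ 175% counts as significant.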

The species named for data set [2] is Mus musculus. Nature of the data set: Compound was evaluated for the antitumor activity against P388 lymphocytic leukemia in mice; T/C = (days test animal live/days control animals live x100). The format is functional. The gist of the method: as §1
For data set [3], the species on record is Mus musculus. Nature of the data set: MED(minimum effective dose) against P388 lymphocytic leukemia in mice; this dose produced T/C greater than the threshold value of 125. Type of data set: functional. The arrangement: unit: mg/kg. The gist of the method:
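P388 leukemia implanted ip in mice, treated on a QD1 × 9 schedule under NCI Developmental Therapeutics Program protocols. Minimum effective dose (mg/kg) taken as the lowest dose giving T/C, as survival of treated versus control animals × 100, above the threshold of 125.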

Data set [4] in a line: (§2) Lethal dose after the intraperitoneal injection in a group of 10 mice. The format is toxicity, organism-based. Conditions: mouse, in vivo, ip. A digest of the protocol: (§3)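 NIH general purpose mice (ca. 20 g) were given a single ip injection in an Emulphor EL-620 mixture. Groups of 10 were used at each of usually at least five dose levels. One set of 10 mice received the emulphor mixture alone as a control for each compound. Survivors were counted 7 days after injection, and LD50 (mg/kg) with 95% confidence interval was derived by probit analysis.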

Data set [5] has as its system Mus musculus. Described as §2. The format is toxicity, organism-based. Conditions: in vivo, ip. The gist of the method: as §3
The species entered for data set [6] is Mus musculus. In words: Compound was evaluated for the antitumor activity against P388 lymphocytic leukemia in mice. The format is functional. The gist of the method:
as §1

For data set [7], the species on record is Mus musculus. In words: Compound was evaluated for the antitumor activity against P388 lymphocytic leukemia in mice; T/C = days test animal live/days control animals live x100. Type of data set: functional. A digest of the protocol: as §1
For data set [8], the species on record is Mus musculus. In words: Compound was evaluated for the antitumor activity against P388 lymphocytic leukemia in mice;T/C=days test animal live/days control animals live x100). Type of data set: functional. The gist of the method:
as §1

For `CCCCOC(=O)N[C@H]1CCc2cc(OC)c(OC)c(OC)c2-c2ccc(SC)c(=O)cc21`, the Dose in the data set listed under Mus musculus [1] turned out to be 3 mg/kg. Further, the T/C in the data set filed under Mus musculus [2] is recorded as 142. Also, in the data set listed under Mus musculus [3], the MED was below 3. In data set [4], this compound came in with a 50% lethal dose (LD50) of 81 mg/kg.

`CN[C@H]1CCc2cc(OC)c(OC)c(OC)c2-c2ccc(SC)c(=O)cc21`: in the data set listed under Mus musculus [1], the Dose amounted to 100 mg/kg. This compound gave a T/C in the data set listed under Mus musculus [2] of 131. This compound yielded an MED in the data set filed under Mus musculus [3] of 50. This compound showed a Binding in the data set on Mus musculus [5] above 100 mg/kg.

In the data set filed under Mus musculus [1], `COc1cc2c(c(OC)c1OC)-c1ccc(SC)c(=O)cc1[C@@H](NC(=O)Oc1ccccc1)CC2` had a Dose of 5 mg/kg. The same compound yielded a T/C in the data set listed under Mus musculus [6] of 164. In the data set filed under Mus musculus [3], this compound registered an MED of 2.5. The compound further came in with a 50% lethal dose (LD50) in data set [4] above 50 mg/kg.

`CCOC(=O)N[C@H]1CCc2cc(OC)c(OC)c(OC)c2-c2ccc(SC)c(=O)cc21`: the Dose in the data set filed under Mus musculus [1] was determined as 1.5 mg/kg. For the same compound, the T/C in the data set listed under Mus musculus [7] amounted to 172. The compound also came in with an MED in the data set filed under Mus musculus [3] of 0.38.

Consider `C=COC(=O)N[C@H]1CCc2cc(OC)c(OC)c(OC)c2-c2ccc(SC)c(=O)cc21`, for which the Dose in the data set listed under Mus musculus [1] came to 3 mg/kg. For the same compound, the T/C in the data set filed under Mus musculus [2] was 152. Besides, the MED in the data set listed under Mus musculus [3] is on record as 1.5. For the same compound, the LD50 in data set [4] came out at 87.5 mg/kg.

With `COc1cc2c(c(OC)c1O)-c1ccc(SC)c(=O)cc1[C@@H](NC(C)=O)CC2`, the Dose in the data set listed under Mus musculus [1] was 10 mg/kg. In addition, the T/C in the data set listed under Mus musculus [6] is recorded as 148. Besides, the MED in the data set listed under Mus musculus [3] came out at 2.5. The same compound registered an LD50 in data set [4] of 68.1 mg/kg.

As for `CCOCC(=O)N[C@H]1CCc2cc(OC)c(OC)c(OC)c2-c2ccc(SC)c(=O)cc21`, in the data set listed under Mus musculus [1], the Dose turned out to be 1.5 mg/kg. In the data set filed under Mus musculus [3], this compound displayed an MED of 0.38. The LD50 in data set [4] was 5.1 mg/kg. The compound further had a T/C in the data set filed under Mus musculus [8] of 229.

In the data set listed under Mus musculus [1], `COc1c(O)cc2c(c1OC)-c1ccc(SC)c(=O)cc1[C@@H](NC(C)=O)CC2` showed a Dose of 5 mg/kg. In the data set filed under Mus musculus [6], this compound returned a T/C of 194. Besides, in the data set listed under Mus musculus [3], the MED worked out at 1.25.

For `COc1cc2c(c(OC)c1OC)-c1ccc(SC)c(=O)cc1[C@@H](N(C)C(=O)C(F)(F)F)CC2`, in the data set listed under Mus musculus [1], the Dose came out at 10 mg/kg. The same compound gave a T/C in the data set filed under Mus musculus [2] of 145. The same compound had an MED in the data set listed under Mus musculus [3] of 5. For the same compound, the LD50 in data set [4] amounted to 18.6 mg/kg.

In turn, `COc1cc2c(c(OC)c1OC)-c1ccc(SC)c(=O)cc1[C@@H](NC=O)CC2` registered a Dose in the data set listed under Mus musculus [1] of 0.75 mg/kg. The T/C in the data set filed under Mus musculus [6] came to 171. In the data set listed under Mus musculus [3], this compound returned an MED below 0.75. This compound showed an LD50 in data set [4] of 58.2 mg/kg.

With `COc1cc2c(c(OC)c1OC)-c1ccc(SC)c(=O)cc1[C@@H](NC(=O)c1ccccc1)CC2`, the Dose in the data set filed under Mus musculus [1] is 2.5 mg/kg. In addition, in the data set listed under Mus musculus [2], the T/C was found to be 155. In the data set listed under Mus musculus [3], the MED is recorded as below 2.5. This compound also displayed an LD50 in data set [4] of 40 mg/kg.

In the data set listed under Mus musculus [1], `COc1cc2c(c(OC)c1OC)-c1ccc(SC)c(=O)cc1[C@@H](NC(=O)C(F)(F)F)CC2` came in with a Dose of 0.62 mg/kg. In the data set listed under Mus musculus [6], this compound gave a T/C of 148. Further, the MED in the data set filed under Mus musculus [3] came out at 0.32. The LD50 in data set [4] was found to be 0.9 mg/kg.

On to `CCCC(=O)N[C@H]1CCc2cc(OC)c(OC)c(OC)c2-c2ccc(SC)c(=O)cc21`, for which the Dose in the data set filed under Mus musculus [1] amounted to 1.5 mg/kg. The compound further returned a T/C in the data set filed under Mus musculus [6] of 231. In the data set listed under Mus musculus [3], this compound had an MED of 0.19.

Take `COc1cc2c(c(OC)c1OC)-c1ccc(OC)c(=O)cc1[C@@H](NC(C)=O)CC2` [COLCHICINE]: the Dose in the data set listed under Mus musculus [1] is 0.5 mg/kg. In the data set listed under Mus musculus [6], this compound showed a T/C of 245. In the data set filed under Mus musculus [3], this compound yielded an MED of 0.06.

`COc1cc2c(c(OC)c1OC)-c1ccc(SC)c(=O)cc1[C@@H](NC(C)=O)CC2` [THIOCOLCHICINE]: the Dose in the data set filed under Mus musculus [1] was 0.18 mg/kg. The compound further returned a T/C in the data set filed under Mus musculus [6] of 193. Also, in the data set listed under Mus musculus [3], the MED stood at 0.05.

For orientation: LD50 means the dose at which mortality reaches 50%.
